Experimental data gathered from unrelated publications.
Each line is one published result; the experiments were not run side by side.
Target: Serine/threonine-protein kinase Nek11 (NEK11, Homo sapiens, UniProt Q8NG66)
Sequence (Q8NG66 1-645, as in one of the studies): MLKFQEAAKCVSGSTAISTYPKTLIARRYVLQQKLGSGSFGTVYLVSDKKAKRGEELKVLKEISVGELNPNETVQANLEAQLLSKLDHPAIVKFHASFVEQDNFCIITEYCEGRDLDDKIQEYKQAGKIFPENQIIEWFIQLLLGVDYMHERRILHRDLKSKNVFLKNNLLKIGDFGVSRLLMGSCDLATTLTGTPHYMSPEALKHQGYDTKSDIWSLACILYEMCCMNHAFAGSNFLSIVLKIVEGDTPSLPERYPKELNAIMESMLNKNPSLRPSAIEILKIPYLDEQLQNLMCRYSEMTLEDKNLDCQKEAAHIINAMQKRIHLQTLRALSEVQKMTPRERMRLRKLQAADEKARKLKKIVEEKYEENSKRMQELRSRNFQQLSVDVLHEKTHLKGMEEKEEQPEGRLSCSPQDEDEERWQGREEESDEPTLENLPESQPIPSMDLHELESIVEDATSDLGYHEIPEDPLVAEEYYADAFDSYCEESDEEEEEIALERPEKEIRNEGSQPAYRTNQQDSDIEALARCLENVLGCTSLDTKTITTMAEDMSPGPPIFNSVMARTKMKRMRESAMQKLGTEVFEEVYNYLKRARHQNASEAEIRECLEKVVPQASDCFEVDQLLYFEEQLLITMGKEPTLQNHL

CCN(CC)CCNC(=O)c1c(C)[nH]c(/C=C2\C(=O)Nc3ccc(F)cc32)c1C — inhibition (enzyme activity, inhibitor; 0.3 µM): 16%
O=C(O)[C@H]1[C@H](Cn2nnc3ccccc3c2=O)CC[C@@H]1C(=O)c1ccc(OCCC2CCOCC2)cc1 — remaining binding (cell-free assay, competition with immobilised ligand; 1 µM): 100%
CC(C)(C)c1nc(-c2cccc(NS(=O)(=O)c3c(F)cccc3F)c2F)c(-c2ccnc(N)n2)s1 — remaining activity (enzyme activity, inhibitor, radiometric; 1 µM): 1%
CS(=O)(=O)N1CCCC(NC(=O)[C@H](CCC2CCCCC2)NC(=O)c2ccc(CNc3ncnc4c3nnn4-c3ccccc3)cc2)C1 (some centres unmarked) — remaining binding (cell-free assay, competition with immobilised ligand; 0.1 µM): 100%
O=C(Nc1cnn(-c2csc(C(=O)NC3COC3)c2)c1)Nc1ccccc1Cl — remaining activity (enzyme activity, inhibitor; 5 µM): 145%
CN1CC(Oc2cnc(C#N)cc2-c2ccn3nc(NC(=O)C4CC4)cc3c2)C1 — inhibition (enzyme activity, inhibitor; 1 µM): 11%
O=C1NC(=O)c2cc(Nc3ccc(F)cc3)c(Nc3ccc(F)cc3)cc21 — remaining signal (cell-free assay; 0.5 µM): 103%
NS(=O)(=O)c1cc(NC(=O)C2(c3ccccc3Cl)CC2)ccc1Oc1cccc(Cl)c1 — remaining binding (cell-free assay, competition with immobilised ligand; 1 µM): 100%
CCCOc1ccc(OC)c(F)c1C(=O)c1ccc(C(=O)N[C@@H]2CNC[C@H]2NC(=O)c2ccc3[nH]ncc3c2)cc1 — remaining activity (enzyme activity, inhibitor; 10 µM): 45%
C[C@H](c1ccc(F)cc1)N(Cc1cccc(C(=O)O)c1)C(=O)c1cnc2ccccc2c1 — remaining binding (cell-free assay, competition with immobilised ligand; 1 µM): 82%
Cc1ccc(NC(=O)c2ccc(C)c(C(F)(F)F)c2)cc1C#Cc1nn(C2CCC(O)CC2)c2ncnc(N)c12 (centres unmarked) — remaining signal (cell-free assay; 10 µM): 50%
N#CCCc1ccc2c(c1)-c1[nH]c3ccc([N+](=O)[O-])cc3c1CC(=O)N2 — remaining signal (cell-free assay; 0.5 µM): 101%
Cc1c(NC(=O)c2cc(C(N)=O)nc3cc(F)ccc23)c(C(F)(F)F)nn1Cc1ccc(C#N)cc1 — remaining binding (cell-free assay, competition with immobilised ligand; 1 µM): 100%
Cc1sc(C(=O)NC2COC2)cc1-n1cc(NC(=O)Nc2c(F)cccc2Cl)cn1 — remaining activity (enzyme activity, inhibitor; 10 µM): 70%
Cc1ccc(Nc2nccc(N(C)c3ccc4c(C)n(C)nc4c3)n2)cc1S(N)(=O)=O — inhibition (enzyme activity, inhibitor; 10 µM): 23%
C[C@@H]1CCN(C(=O)CC#N)C[C@@H]1N(C)c1ncnc2[nH]ccc12 — remaining signal (cell-free assay, inhibitor; 0.5 µM): 91.7%
Cc1cc(NC(=O)c2cccc3cc(-c4cccc5[nH]nc(N)c45)ccc23)ccc1F — activity vs control (enzyme activity, inhibitor; 0.1 µM): 91%
COc1cc(-c2cn(C3CCc4c(F)cccc4N(CC(F)(F)F)C3=O)nn2)ccc1-n1cnc(C)c1 (centres unmarked) — remaining binding (cell-free assay, competition with immobilised ligand; 1 µM): 100%
C#Cc1cccc(Nc2ncnc3cc(OCCOC)c(OCCOC)cc23)c1 — remaining signal (cell-free assay; 0.5 µM): 114%
CNC(=O)c1cc(Oc2ccc(NC(=O)Nc3ccc(Cl)c(C(F)(F)F)c3)cc2)ccn1 — inhibition (enzyme activity, inhibitor; 0.3 µM): 5%
